These results are taken from ChEMBL document CHEMBL1129639, “Synthesis and cardiotonic activity of novel pyrimidine derivatives: crystallographic and quantum chemical studies” (J Med Chem, 1996).

Holding throughout (assay type): functional
For assay [1], the species on record is Cavia porcellus. Put plainly: Effect on the contractile force of spontaneously beating atria from Reserpine-treated guinea pigs as percentage variation from the control at concentration of 10E-6 M. Summed up: (§1)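 Atria from reserpine-treated guinea pigs (reserpine 2 mg/kg ip, 48 and 24 h before death; only tyramine-unresponsive preparations used). Bath solution at 29 °C, gassed 95% O2/5% CO2, pH 7.5, resting tension […]. After 90 min equilibration, compound added cumulatively, 5 min per concentration. Isometric developed-tension amplitude or beating rate given as % variation from untreated control. Mean ± SEM, 6-10 assays.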

For assay [2], the species on record is Cavia porcellus. The assay is described as follows: Effect on the contractile force of spontaneously beating atria from Reserpine treated guinea pigs as percentage variation from the control at concentration of 10E-4 M. Summed up: as §1
For assay [3], the species on record is Cavia porcellus. Put plainly: Effect on the contractile force of spontaneously beating atria from Reserpine-treated guinea pigs as percentage variation from the control at concentration of 10E-5 M. Summed up: as §1
The species entered for assay [4] is Cavia porcellus. The assay is described as follows: Compound was evaluated for its effect on the frequency rate of spontaneously beating atria from Reserpine-treated guinea pigs as percentage variation from the control at concentration of 3 x 10E-4 M. Summed up: as §1
For assay [5], the species on record is Cavia porcellus. Put plainly: Compound was evaluated for its effect on the frequency rate of spontaneously beating atria from Reserpine-treated guinea pigs as percentage variation from the control at concentration of 3 x 10E-5 M. Summed up:
as §1

For assay [6], the species on record is Cavia porcellus. Put plainly: Effect on the contractile force of spontaneously beating atria from Reserpine-treated guinea pigs as percentage variation from the control at concentration of 3 x 10E-6 M. Summed up: as §1
Assay [7] is filed under the species Cavia porcellus. The assay is described as follows: Effect on the frequency rate of spontaneously beating atria from Reserpine-treated guinea pigs as percentage variation from the control at concentration of 10E-3 M. Summed up:
as §1

The species named for assay [8] is Cavia porcellus. Put plainly: Effect on the frequency rate of spontaneously beating atria from Reserpine-treated guinea pigs as percentage variation from the control at concentration of 10E-4 M. Summed up: as §1
The species named for assay [9] is Cavia porcellus. Put plainly: Compound was evaluated for its effect on the frequency rate of spontaneously beating atria from Reserpine-treated guinea pigs as percentage variation from the control at concentration of 3 x 10E-6 M. Summed up: as §1
For assay [10], the species on record is Cavia porcellus. Put plainly: Effect on the contractile force of spontaneously beating atria from Reserpine-treated guinea pigs as percentage variation from the control at concentration of 10E-3 M. Summed up:
as §1

For assay [11], the species on record is Cavia porcellus. Put plainly: Effect on the contractile force of spontaneously beating atria from Reserpine-treated guinea pigs as percentage variation from the control at concentration of 3 x 10E-4 M. Summed up:
as §1

For assay [12], the species on record is Cavia porcellus. The assay is described as follows: Effect on the contractile force of spontaneously beating atria from Reserpine-treated guinea pigs as percentage variation from the control at concentration of 3 x 10E-5 M. Summed up:
as §1

For assay [13], the species on record is Cavia porcellus. The assay is described as follows: Effect on the frequency rate of spontaneously beating atria from Reserpine-treated guinea pigs as percentage variation from the control at concentration of 10E-5 M. Summed up:
as §1

The species entered for assay [14] is Cavia porcellus. The assay is described as follows: Effect on the frequency rate of spontaneously beating atria from Reserpine-treated guinea pigs as percentage variation from the control at concentration of 10E-6 M. Summed up: as §1

Each structure is given as a SMILES string.

Take `COCc1nc(N(C)C)ncc1C(=O)OC`: the Variation in assay [1] was 3.04%; in [2], 16.95%; in assay [3], 11.14%; in assay [4], 7.14%; in assay [5], 3.57%; in [6], 6.93%. For the same molecule, the Variation was found to be 11.43% in assay [7]; 7.14% in assay [8]; 0% in assay [9]; 25.41% in [10]; 18.95% in assay [11]; 14.95% in assay [12]. The figures for the Variation in assay [13] and in assay [14] were 2.85% and 0%, respectively.

For `Cc1nc(N(C)C)ncc1C(=O)O`, the Variation came to 0% in assay [1]; 10.82% in [2]; 5.18% in assay [3]; 6.45% in assay [4]; 3.22% in assay [5]; 3.77% in assay [6]. In addition, the Variation in [7] was -3.12%; in assay [8] it was 3.22%; in assay [9], 6.45%; in assay [10], 21.96%; in assay [11] it was 15.77%; in assay [12], 8.62%. The Variation in assay [13] worked out at 9.67%; in assay [14] it was 0%.

Consider `CCc1nc(N(C)C)ncc1C(=O)O`, for which the Variation is listed as 0% in assay [1]; 6.67% in [2]; 4.47% in assay [3]; -4.79% in [4]; 0% in assay [5]; 2.44% in assay [6]. Further, the Variation in assay [7] is listed as -7.69%; in assay [8], 1.11%; in assay [9] it was 0%; in assay [10], 22.03%; in assay [11] it was 14.69%; in assay [12] it was 6.17%. Moreover, the Variation in [13] and in assay [14] was 0% throughout.

As for `CCOC(=O)c1cnc(N(C)C)nc1C(F)(F)F`, the Variation in [1] is given as 7.15%; in assay [2], -30.35%; in [3] it was 10.67%; in assay [4], -6.66%; in assay [5], -3.61%; in assay [6], 11.26%. Also, the Variation in [7] is -19.35%; in [8], -6.66%; in assay [9], 0%; in assay [10], -60.44%; in [11] it was -47.85%; in assay [12] it was -3.61%. Further, the Variation in [13] is reported as -3.23%; in assay [14], 0%.

Turning to `Cc1ccnc(N(C)C)n1`, the Variation was 0% in assay [1]; 19.04% in [2]; 8.9% in assay [3]; -6.25% in assay [4]; 0% in [5]; 2.27% in assay [6]. In addition, the Variation in assay [7] is -17.34%; in assay [8], 0%; in assay [9], 0%; in assay [10] it was -36.67%; in [11], 22.47%; in [12], 16.76%. Further, the Variation in [13] and in assay [14] was 0% in each case.

For the molecule `CN(C)c1ncc(C(=O)O)c(C(F)(F)F)n1`, the Variation in assay [1] is given as 2.25%; in assay [2] it was 14.03%; in assay [3], 9.45%; in assay [4], -9.09%; in assay [5], -3.03%; in [6] it was 6.15%. The Variation is -14.28% in assay [7]; -3.03% in assay [8]; 0% in assay [9]; 9.52% in assay [10]; 14.96% in assay [11]; 13.44% in assay [12]. For the same molecule, the Variation in assay [13] was -2.85%; in assay [14], 0%.

For the molecule `CN(C)c1nccc(C(F)(F)F)n1`, the Variation in assay [1] is recorded as 0%; in assay [2] it was -67.95%; in assay [3], -12.62%; in [4], -32.26%; in [5], -3.68%; in assay [6], 2.47%. In addition, the Variation in assay [7] was -100%; in assay [8], -22.58%; in [9] it was 0%; in [10], -100%; in [11], -83.03%; in [12], -30.94%. The Variation in assay [13] is -3.23%; in [14], 0%.

As to `CN(C)c1nccc(Cc2ccccc2)n1`, the Variation in assay [1] is given as 6.43%; in assay [2], -32.51%; in assay [3] it was 9.18%; in [4], -9.09%; in assay [5] it was 3.03%; in [6] it was 10.71%. In addition, the Variation in assay [7] is -12.12%; in [8] it was -3.03%; in assay [9], 0%; in assay [10] it was -57.09%; in assay [11], -46.99%; in assay [12] it was 3.17%. The Variation in assay [13] worked out at 3.03%; in [14] it was 0%.

With `CCOC(=O)c1cnc(N(C)C)nc1C(=O)OCC`, the Variation is reported as 0% in [1]; -48.31% in [2]; 0.54% in assay [3]; -55.55% in assay [4]; -7.41% in assay [5]; 2.18% in assay [6]. For the same molecule, the Variation is -100% in [7]; -40.77% in assay [8]; 0% in assay [9]; -100% in assay [10]; -76.47% in assay [11]; -5.33% in assay [12]. Besides, the values for the Variation in assay [13] and in assay [14] were -4.76% and 0%, respectively.

With `CCCc1nc(N(C)C)ncc1C(=O)O`, the Variation is reported as 5.38% in assay [1]; 18.35% in [2]; 11.21% in assay [3]; -5.71% in assay [4]; -2.85% in assay [5]; 8.66% in assay [6]. Also, the Variation was -4.28% in assay [7]; -2.85% in assay [8]; 0% in assay [9]; 23.61% in [10]; 19.73% in [11]; 15.72% in [12]. Also, the results for the Variation in [13] and in assay [14] were -2.85% and 0%, respectively.

Turning to `CCCc1ccnc(N(C)C)n1`, the Variation in assay [1] is 0%; in assay [2], -64.06%; in assay [3] it was 3.15%; in assay [4], -52.63%; in assay [5], -31.58%; in assay [6], 7.18%. The Variation in [7] was -52.63%; in assay [8], -52.63%; in assay [9], -5.29%; in assay [10] it was -91.86%; in assay [11], -73.58%; in assay [12], -10.63%. Further, the Variation in assay [13] is reported as -26.31%; in assay [14] it was 0%.

Regarding `Nc1cc(-c2ccncc2)c[nH]c1=O` [INAMRINONE], the Variation in assay [1] came to 0%; in assay [2], 10.22%; in assay [3], 0.52%; in [4], 7.2%; in assay [5], 1.5%; in [6], 0%. Also, the Variation in assay [7] worked out at 9.87%; in assay [8] it was 6.25%; in assay [9] it was 0%; in assay [10], 23.12%; in assay [11], 19.03%; in assay [12], 4.5%. The Variation in assay [13] and in assay [14] was 0% throughout.
